tolC growth inh: growth inhibitors of E. coli tolC mutant, primary screen, strain BW25113 ΔtolC::kan, 384-well | OD615 | growth inhibition, % at 10 µM (by protocol) | hit rate 2.2% among 65,000 | AID 573, 2007;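 active = growth inhibition at or above a cutoff equal to the mean over every tested compound plus 3 SD, cut at about 60% in these data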;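 note: growth measured after 20 h incubation at 37 °C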
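System: E. coli ΔtolC::kan strain BW25113; Buffer or medium: LB broth supplemented with 50 µg/mL kanamycin; Compound: 10 µM final, single dose; Incubation: bacterial growth with compound for 20 h at 37 °C; Signal: A615 absorbance measurement; Evaluation: growth inhibition in percent.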
PostGolgi ctrl: growth inhibition of yeast control strain, primary screen, counter-screen for post-Golgi transport modulator project; efflux-deficient yeast background strain, growth absorbance A615, 16 h; inhibition, % at 10 µM; hit rate 5% among 98,000; AID 738, 2007
PostGolgi yeast: phenotypic screen on post-Golgi transport, primary screen | inhibition, % at 10 µM | post-Golgi transport phenotypic cell assay | hit rate 0.9% among 98,000;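 note: yeast cells grown in 1536-well plates; yeast grown about 18 h at 30C before absorbance read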
PLAP act: PLAP enzyme activators, biochemical, luminescence, HTS | Alkaline phosphatase, placental type (Homo sapiens), P05187 | purified PLAP enzyme, luminescent substrate read-out; active compounds read high | activation fold at 20 µM | hit rate 1.2% among 96,000 | AID 696, 2007; in the data active = activation fold above about 2
Target sequence (P05187 whole entry, looked up): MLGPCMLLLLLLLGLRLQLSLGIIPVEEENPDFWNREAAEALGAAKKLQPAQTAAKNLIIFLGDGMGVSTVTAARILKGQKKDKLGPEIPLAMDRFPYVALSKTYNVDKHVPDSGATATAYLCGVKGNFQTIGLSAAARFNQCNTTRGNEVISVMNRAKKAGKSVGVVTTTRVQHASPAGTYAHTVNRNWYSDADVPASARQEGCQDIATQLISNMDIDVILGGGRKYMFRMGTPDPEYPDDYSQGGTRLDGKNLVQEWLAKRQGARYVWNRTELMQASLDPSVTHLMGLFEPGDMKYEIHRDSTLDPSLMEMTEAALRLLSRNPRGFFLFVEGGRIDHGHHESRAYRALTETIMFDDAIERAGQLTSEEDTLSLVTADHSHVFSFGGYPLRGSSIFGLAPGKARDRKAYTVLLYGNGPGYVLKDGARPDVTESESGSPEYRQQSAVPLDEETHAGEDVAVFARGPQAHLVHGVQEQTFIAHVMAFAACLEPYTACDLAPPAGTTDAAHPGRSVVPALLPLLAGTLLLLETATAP
Ecoli WT expand: growth inhibitors of wild-type E. coli, primary screen, strain BW25113, expanded library, OD600. OD600 absorbance. growth inhibition, % at 100 µM. hit rate 0.15% among 98,000;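 active = growth inhibition above about 50% at one test dose, limit read from the data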;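 note: growth measured after 20 h incubation at 37 °C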
Numbers without * were called inactive; · = no result given. This is a sample that favours compounds with a hit; in the whole collection about 7.2% have one here. Cut-off read from the data, not from the text of the source, unless noted: active = inhibition above about 30%; inactive = the rest.

SMILES	tolC growth inh	PostGolgi ctrl	PostGolgi yeast	PLAP act	Ecoli WT expand
Cc1ccc(-n2nc(C)c(C3C(C#N)=C(N)OC4=C3C(=O)CCC4)c2Cl)cc1 (centres undefined)	11.9	·	·	1.2	·
CC1(C)CC(=O)C2=C(C1)OC(N)=C(C#N)[C@@]21C(=O)N(CC(N)=O)c2ccccc21	15.5	5.1	6.3	1.2	8.0
NC(=O)NC(c1ccccc1)c1cccc2ccccc12 (centres undefined)	·	16.8	3.2	0.8	8.0
CCCn1c(=O)c(Cc2ccccc2)c(O)c2ccccc21	19.7	7.1	-2.8	1.1	-11.0
O=S(=O)(N1CCCCC1)N1CCN(CC(O)COc2ccc3cc(Br)ccc3c2)CC1 (centres undefined)	·	18.3	7.8	1.3	-16.0
CCc1nc(N(CC)CC)c2oc3ccccc3c2n1	34.5	36.4*	-5.5	·	10.0
COc1cc2c(cc1OC)CN(S(=O)(=O)c1ccc3c(c1)OCCO3)CC2	-1.4	23.1	-0.6	1.6	-4.0
O=C(CCC(=O)c1cccs1)Nc1ccc(F)c(F)c1F	·	13.8	-3.3	1	14.0
CCOc1ccc(/C=N/NC(=O)c2ccc(Cn3cc([N+](=O)[O-])cn3)o2)cc1	·	1.2	20.1	0.9	-3.0
COC(=O)C(NS(C)(=O)=O)(c1c(C)[nH]c2ccccc12)C(F)(F)F (centres undefined)	-17.7	1.4	-3.1	1	8.0
Cc1ccnc(NC(=O)c2cccc(NS(=O)(=O)c3ccccc3C)c2)c1	·	29.0	10.6	1.4	-2.0
CCOC(=O)c1[nH]c(=O)[nH]c1COC(=O)c1cc2ccccc2o1	-2.8	11.7	4.0	2.2*	-13.0
O=C(CC(=O)NN=C1CCCC1)NCCc1ccccc1	·	-6.0	-4.2	1	8.0
CCCn1c(-c2ccc(F)cc2)n[nH]c1=S	-6.4	-0.2	-5.7	0.9	5.0
CCCOc1cccc(C2C(C(=O)c3ccc(C)o3)=C(O)C(=O)N2CCCN(C)C)c1 (centres undefined)	-3.0	·	·	·	·
CN=C(C)C1=C(O)C(C(=O)OC)C(C)(C)CC1=O (centres undefined)	-11.5	-4.6	2.8	0.9	2.0
CCc1nc(SCCO)c2oc3ccccc3c2n1	5.6	4.7	18.9	0.8	-4.0
CCOC(=O)N1CCN(C(=O)Cc2ccsc2)CC1	-9.6	9.2	-7.1	0.9	-2.0
CC(C(=O)NC1CCCC1)N(C(=O)c1snc(C(N)=O)c1N)c1ccc2c(c1)OCCO2 (centres undefined)	11.8	6.9	-5.0	1	-11.0
CCOC(=O)Cc1c(C)nc2c(-c3cccc(Br)c3)c[nH]n2c1=O	100.0*	22.9	10.5	1.1	12.0
COC(=O)Nc1ccc(S(=O)(=O)N2CCN(c3ccc(F)cc3)CC2)cc1	-9.8	38.3*	-9.4	0.9	3.0
Cc1cc2oc3c(c(=O)c2cc1C)C(c1ccc(C(C)C)cc1)N(CCCN1CCOCC1)C3=O (centres undefined)	31.8	·	·	·	·
CC(C)(C)NC(NC(=O)Cc1ccccc1)C(Cl)(Cl)Cl (centres undefined)	·	12.1	-2.0	1	4.0
O=C(COn1nnc2ccc(C(F)(F)F)cc21)Nc1nnc(-c2ccccc2)o1	100.0*	-0.6	0.0	1.1	-5.0
COC(=O)c1ccc(N2CCCCC2)c(NS(=O)(=O)c2ccc(C)cc2)c1	·	30.1*	17.4	1.7	-18.0
SMILES	tolC growth inh	PostGolgi ctrl	PostGolgi yeast	PLAP act	Ecoli WT expand
Cc1ccc(S(=O)(=O)NC(C)(C)CSc2nnc(Nc3ccccc3)s2)cc1	·	34.1*	3.4	0.9	-14.0
Cc1ccccc1NCCNc1ccccc1C	·	2.4	-5.2	0.8	9.0
C/C=C/c1ccc(OCCCn2cncn2)c(OC)c1	1.1	2.8	0.3	1.3	1.0
CCN(c1cccc(C)c1)S(=O)(=O)c1cnc[nH]1	·	7.9	-1.9	1.1	-2.0
Cc1cc(C)c2nc(C(F)(F)F)c(C#N)c(N)c2c1	·	26.4	-0.7	0.7	-2.0
CCOc1cc(-c2noc(CCC(=O)Nc3cccnc3)n2)ccc1OC	3.6	32.5*	-1.7	1.4	6.0
CCOC(=O)c1ccc(NS(=O)(=O)c2ccc(SC)cc2)cc1	70.0*	18.3	-13.6	0.8	2.0
Cc1cc(=O)[nH]c(SCC(=O)Nc2nc(-c3ccccc3)cs2)n1	69.5*	25.1	4.9	1.2	-2.0
CCCSc1nc2c(cnn2-c2ccccc2)c(=O)[nH]1	11.1	32.6*	7.6	1.2	-9.0
Cc1oc(-c2ccccc2)cc1C(=O)Nc1ccc2ccccc2c1	·	0.0	-0.3	1.1	-15.0
CCC(Oc1ccccc1)C(=O)N1CC(C)CC(C)C1 (centres undefined)	6.9	-4.1	-5.9	1.3	3.0
O=C(N/C=C/c1ccccc1)Nc1ccc(Cl)cc1	·	2.6	1.1	1	3.0
CCN1CCN(C(=O)Nc2cccc(C(F)(F)F)c2)CC1	-16.6	31.2*	5.0	0.9	0.0
Cc1cccc(OCc2nc(C#N)c(NCc3ccc4c(c3)OCO4)o2)c1	78.9*	22.6	-4.5	1.1	-19.0
Fc1ccc(-n2cnnn2)c(F)c1	-17.0	3.5	6.4	0.9	9.0
Cc1ccc(OCC(=O)N2CCCCC2)c(Br)c1	12.4	4.3	0.0	1.2	7.0
CCOC(=O)c1ccccc1NC(=O)C(C)Oc1ccccc1 (centres undefined)	68.8*	8.3	12.1	0.9	13.0
Cc1occc1C(=O)Nc1ccc2ccccc2c1	11.9	52.1*	-3.1	0.9	15.0
Cc1ccc(C)c(Cc2c(C)nc3c(C(=O)NCc4ccc5c(c4)OCO5)cnn3c2C)c1	·	56.5*	4.5	1.4	-2.0
CCN(CCCNC(=O)CCc1nc(-c2ccc(C)cc2)no1)c1cccc(C)c1	90.9*	35.7*	7.9	1.2	-16.0
Cc1cccc(NC(=S)N2CCC(N(C)CC3CCCO3)CC2)c1C (centres undefined)	·	32.2*	-16.2	1	1.0
CCn1c(C)nc2cc(C(=O)NNS(=O)(=O)c3c(C)c(C)cc(C)c3C)ccc21	·	14.7	-5.3	2*	7.0
CNc1cc(CSC)nc(SCc2ccc(Cl)cc2Cl)n1	·	39.2*	-9.8	1	-13.0
CCN1c2ccccc2-c2nc3ccccc3n2C1c1ccncc1 (centres undefined)	-4.6	9.9	-13.7	1.4	2.0
O=C(c1ccco1)c1nnn(Cc2ccccc2)c1-c1ccccc1	36.8	10.2	12.1	1	-13.0
O=c1n(Cc2ccccc2)c2cc(Cl)cnc2n1Cc1ccccc1	88.8*	14.3	-1.2	1	0.0
O=C(Nc1ccc(Cl)cn1)C1CCCN1S(=O)(=O)c1cccc2ccccc12 (centres undefined)	·	50.5*	-3.1	0.9	-17.0
CCOc1ccc(NC(=O)C2CCCN(S(=O)(=O)c3cccc4nsnc34)C2)cc1 (centres undefined)	·	6.7	13.6	1.2	-7.0
COc1ccc(C(=O)/C=C/Nc2cccc(O)c2)cc1	·	-0.7	4.0	0.9	0.0
COc1cccc(/C=N/NC(=O)c2[nH]c(C)c(C(=O)N/N=C/c3cccc(OC)c3O)c2C)c1O	·	-4.7	-11.7	2.5*	23.0
